Test results published in ChEMBL document CHEMBL1149787, “Synthesis and cannabinoid activity of 1-substituted-indole-3-oxadiazole derivatives: novel agonists for the CB1 receptor” (Eur J Med Chem, 2008).
Calls of active or inactive are those of the source. The rule behind the calls is not given here.

Assays:
[1] = target: Cannabinoid receptor 1 (Rattus norvegicus, UniProt P20272); experiment: (§1) Displacement of [3H]SR141716A from CB1 receptor in Sprague-Dawley rat cerebellum membrane; type: tissue-based
[2] = target: Cannabinoid receptor 1 (Mus musculus) (UniProt P47746); experiment: Agonist activity at CB1 receptor in electrically-stimulated Swiss mouse vas deferens; type: functional, tissue-based
Procedure, shortened: (§2)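 Electrically stimulated mouse vas deferens. Prostatic end tied between parallel field electrodes, epididymal end attached to an isometric force transducer. Tissue stretched by 0.5 g force, equilibrated 10 min, then stimulated with trains of three pulses (4 Hz, 0.5 ms, 100 V) every 20 s. Effect taken as % decrease of pre-drug twitch force; single concentrations expressed relative to vehicle.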

[3] = target: Cannabinoid receptor 1 (Mus musculus) (UniProt P47746); experiment: Agonist activity at CB1 receptor in electrically-stimulated Swiss mouse vas deferens at 1.0 uM; type: functional, tissue-based; procedure, shortened: as §2
[4] = target: Cannabinoid receptor 2 (Homo sapiens, UniProt P34972); experiment: Activity at CB2 receptor
[5] = Selectivity for CB2 receptor over CB1 receptor
[6] = target: Cannabinoid receptor 1 (Homo sapiens, UniProt P21554); experiment: Agonist activity at CB1 receptor; type: functional
[7] = target: T1, Cannabinoid receptor 2 (Rattus norvegicus, UniProt Q9QZN9); experiment: (§3) Displacement of [3H]WIN-55212-2 from CB2 receptor in Sprague-Dawley rat spleen membrane; type: cell membranes
T1 sequence (Q9QZN9 whole entry): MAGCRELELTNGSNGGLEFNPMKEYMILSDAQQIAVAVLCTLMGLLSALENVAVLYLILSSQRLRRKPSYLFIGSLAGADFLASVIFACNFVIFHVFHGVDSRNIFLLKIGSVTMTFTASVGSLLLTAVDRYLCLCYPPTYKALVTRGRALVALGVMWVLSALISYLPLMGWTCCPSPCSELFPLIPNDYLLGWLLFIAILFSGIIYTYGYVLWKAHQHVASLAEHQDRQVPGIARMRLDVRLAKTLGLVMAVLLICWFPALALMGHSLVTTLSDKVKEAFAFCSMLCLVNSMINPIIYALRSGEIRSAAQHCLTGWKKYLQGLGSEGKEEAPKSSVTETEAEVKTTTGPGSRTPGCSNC

[8] = target: T2, Cannabinoid receptor 2 (Rattus norvegicus) (UniProt Q9QZN9); experiment: Displacement of [3H]WIN-55212-2 from CB2 receptor in Sprague-Dawley rat spleen membrane at 10 uM; type: cell membranes
T2 sequence (whole entry): T1 sequence (Q9QZN9 whole entry)
Procedure, shortened: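 Spleen membranes from Sprague Dawley rats (supernatant spun at 23,800g, pellet kept) in tris-HCl pH 7.4 with MgCl2 and EGTA. 30.0 µg protein per tube with 1.0 mg/mL BSA, 0.2 nM [3H]WIN-55,212-2 and test drug, triplicate, 30 °C for 90 min. Nonspecific binding defined with 1.0 µM unlabelled WIN-55,212-2. Filtration, scintillation counting, nonlinear regression; means of at least four estimates.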

[9] = target: T2, Cannabinoid receptor 2 (Rattus norvegicus); experiment: as §3; type: cell membranes
[10] = target: Cannabinoid receptor 1 (Rattus norvegicus) (UniProt P20272); experiment: as §1; type: tissue-based
Sequence of Cannabinoid receptor 1 (Rattus norvegicus) (P20272 whole entry): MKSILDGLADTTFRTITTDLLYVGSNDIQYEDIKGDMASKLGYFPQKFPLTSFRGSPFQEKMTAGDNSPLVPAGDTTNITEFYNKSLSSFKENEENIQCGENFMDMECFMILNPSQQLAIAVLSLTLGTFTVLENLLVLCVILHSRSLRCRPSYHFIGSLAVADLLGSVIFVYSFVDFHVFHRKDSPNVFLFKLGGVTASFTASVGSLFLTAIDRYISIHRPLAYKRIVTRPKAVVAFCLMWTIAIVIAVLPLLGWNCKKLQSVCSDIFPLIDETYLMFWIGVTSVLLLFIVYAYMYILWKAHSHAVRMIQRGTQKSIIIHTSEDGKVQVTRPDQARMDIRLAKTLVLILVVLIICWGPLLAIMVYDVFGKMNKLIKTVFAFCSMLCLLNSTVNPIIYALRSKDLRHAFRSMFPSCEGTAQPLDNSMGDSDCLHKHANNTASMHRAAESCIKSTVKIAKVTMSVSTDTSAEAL

Sequence of Cannabinoid receptor 1 (Rattus norvegicus, UniProt P20272) (P20272 whole entry): as above
Sequence of Cannabinoid receptor 1 (Mus musculus) (P47746 whole entry): as the sequence (P20272 whole entry) above, with E95D counted along it
Sequence of Cannabinoid receptor 1 (Homo sapiens, UniProt P21554) (P21554 whole entry): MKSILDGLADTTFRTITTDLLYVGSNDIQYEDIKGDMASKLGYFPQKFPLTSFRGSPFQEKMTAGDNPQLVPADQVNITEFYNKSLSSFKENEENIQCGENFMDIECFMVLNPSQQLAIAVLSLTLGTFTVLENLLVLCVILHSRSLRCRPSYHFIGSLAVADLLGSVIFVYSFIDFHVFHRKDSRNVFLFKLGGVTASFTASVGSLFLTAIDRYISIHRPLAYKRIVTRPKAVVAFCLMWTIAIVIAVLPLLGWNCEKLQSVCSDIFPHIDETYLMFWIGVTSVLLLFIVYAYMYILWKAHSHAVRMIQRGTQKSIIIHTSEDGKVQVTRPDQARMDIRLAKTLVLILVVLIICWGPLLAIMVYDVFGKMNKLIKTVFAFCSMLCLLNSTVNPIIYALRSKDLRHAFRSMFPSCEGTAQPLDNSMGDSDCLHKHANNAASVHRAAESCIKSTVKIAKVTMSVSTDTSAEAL
Sequence of Cannabinoid receptor 2 (Homo sapiens, UniProt P34972) (P34972 whole entry): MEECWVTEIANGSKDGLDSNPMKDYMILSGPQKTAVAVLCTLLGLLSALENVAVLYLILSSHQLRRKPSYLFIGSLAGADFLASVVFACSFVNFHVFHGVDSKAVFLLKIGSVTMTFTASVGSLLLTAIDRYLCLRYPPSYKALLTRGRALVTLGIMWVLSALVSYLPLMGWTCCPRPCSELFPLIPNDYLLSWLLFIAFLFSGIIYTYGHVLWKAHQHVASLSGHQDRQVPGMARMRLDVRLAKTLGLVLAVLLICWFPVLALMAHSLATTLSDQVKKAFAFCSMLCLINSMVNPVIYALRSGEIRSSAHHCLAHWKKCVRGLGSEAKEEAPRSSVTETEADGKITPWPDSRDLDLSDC

Compound | IC50 [1] | inhibition [3] | also measured
c1ccc(Cc2noc(-c3cn(CCN4CCCCC4)c4ccccc34)n2)cc1 | 5.6 µM | – | agonist potency (pEC50) [2]: 5.6
O=C(O)CCCCn1cc(-c2nc(Cc3ccc4ccccc4c3)no2)c2ccccc21 | – | 53.6% | –
Cc1c(CCN2CCOCC2)c2ccccc2n1C(=O)c1cccc2ccccc12 | – | – | Ki [4]: 0.0085 µM; Selectivity ratio [5]: 160
CCOC(=O)CCCCn1cc(-c2nc(Cc3ccc4ccccc4c3)no2)c2ccccc21 | – | 41.6% | –
COc1ccc2c(c1)c(CCN1CCOCC1)c(C)n2C(=O)c1cccc(Cl)c1Cl | – | – | Selectivity ratio [5]: 160
COc1ccc(C(=O)c2c(C)n(CCN3CCOCC3)c3ccccc23)cc1 [PRAVADOLINE] | – | – | IC50 [6]: 0.453 µM
c1ccc(-c2noc(-c3cn(CCN4CCOCC4)c4ccccc34)n2)cc1 | 0.25 µM | – | IC50 [7]: 4.03 µM; agonist potency (pEC50) [2]: 6.47
CCCCC(C)(C)c1cc(O)c2c(c1)OC(C)(C)[C@H]1CC=C(CO)C[C@H]21 | 3.22 µM | – | –
c1ccc(Cc2noc(-c3cn(CCN4CCOCC4)c4ccccc34)n2)cc1 | 2.62 µM | – | IC50 [7]: 1.1 µM; agonist potency (pEC50) [2]: 7
CC(=O)Oc1cn(CCN2CCOCC2)c2ccccc12 | – | 81.8% | –
c1ccc(-c2ccc(-c3noc(-c4cn(CCN5CCOCC5)c5ccccc45)n3)cc2)cc1 | 1.52 µM | 11.4% | inhibition [8]: 14%
O=C(Cn1cc(-c2nc(Cc3ccccc3)no2)c2ccccc21)N1CCOCC1 | – | 17% | Activity [9]: inactive
c1csc(Cc2noc(-c3cn(CCN4CCOCC4)c4ccccc34)n2)c1 | 6.8 µM | 81% | –
O=C(Cn1cc(-c2nc(-c3ccccc3)no2)c2ccccc21)N1CCOCC1 | – | -5.29% | Activity [9]: inactive
Brc1ccc(Cc2noc(-c3cn(CCN4CCOCC4)c4ccccc34)n2)cc1 | 6.2 µM | 58% | –
c1ccc(CCc2noc(-c3cn(CCN4CCOCC4)c4ccccc34)n2)cc1 | 6.8 µM | 90% | –
O=C(c1nc(Cc2ccccc2)no1)c1cn(CCN2CCOCC2)c2ccccc12 | – | 22.4% | –
O=C(c1nc(-c2ccccc2)no1)c1cn(CCN2CCOCC2)c2ccccc12 | – | 44.3% | Activity [9]: inactive
c1ccc2cc(Cc3noc(-c4cn(CCN5CCOCC5)c5ccccc45)n3)ccc2c1 | – | 95.6% | –
Clc1ccccc1Cc1noc(-c2cn(CCN3CCOCC3)c3ccccc23)n1 | 7.4 µM | 95% | –
c1ccc(Cc2noc(-c3cn(CCN4CCCC4)c4ccccc34)n2)cc1 | – | – | agonist potency (pEC50) [2]: 7.2
c1ccc(Cc2noc(-c3cn(CCN4CCOCC4)cn3)n2)cc1 | – | 46.8% | Activity [10]: inactive
COc1ccc(Cc2noc(-c3cn(CCN4CCOCC4)c4ccccc34)n2)cc1 | – | 39.2% | –
COc1ccc(C(=O)c2c3n(c4ccccc24)C(CN2CCOCC2)CC3)cc1 (stereo unspecified) | – | – | IC50 [6]: 0.00032 µM
CCCCCn1cc(-c2nc(Cc3ccccc3)no2)c2ccccc21 | 8.8 µM | 100% | –
O=C1NC(Cn2cc(-c3nc(Cc4ccccc4)no3)c3ccccc32)CO1 (stereo unspecified) | 6.1 µM | 15.8% | –
c1ccc2cc(Cc3noc(-c4cn(CCN5CCCC5)c5ccccc45)n3)ccc2c1 | – | 78.6% | –
O=C(Cn1cc(-c2nc(Cc3ccccc3Cl)no2)c2ccccc21)N1CCOCC1 | – | – | Activity [10]: inactive
